Results: PMC7312786 (Biochemistry, 2018)

Legend:
[1] = biological target: T1, hpol κ (Homo sapiens, UniProt Q9UBT6); assay: Gel-based pol extension assay, hpol κ; type: biochemical
T1 sequence (Q9UBT6 19-526): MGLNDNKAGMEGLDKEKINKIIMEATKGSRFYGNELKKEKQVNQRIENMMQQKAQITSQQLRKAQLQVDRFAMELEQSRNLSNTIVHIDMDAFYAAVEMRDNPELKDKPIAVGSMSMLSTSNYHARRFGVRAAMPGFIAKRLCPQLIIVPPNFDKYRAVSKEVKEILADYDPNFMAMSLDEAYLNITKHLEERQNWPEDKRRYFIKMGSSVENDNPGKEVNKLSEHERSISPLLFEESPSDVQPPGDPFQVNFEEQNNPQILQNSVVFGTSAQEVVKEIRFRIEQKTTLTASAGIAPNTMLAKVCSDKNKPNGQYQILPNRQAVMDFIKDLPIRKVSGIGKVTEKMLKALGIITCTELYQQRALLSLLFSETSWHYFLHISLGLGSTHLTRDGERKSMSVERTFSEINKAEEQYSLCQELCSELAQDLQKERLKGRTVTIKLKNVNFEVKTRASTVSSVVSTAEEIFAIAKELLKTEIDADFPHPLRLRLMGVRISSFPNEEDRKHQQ
Summary of the method: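 Gel extension assay with hpol ι core (residues 1–446) or hpol κ core (residues 19–526). Enzyme 2 nM preincubated 5 min with increasing test compound in 50 mM HEPES pH 7.5, 50 mM NaCl, 1 mM DTT, 0.1 mg/mL BSA, 10% glycerol. Started at 37 °C with 200 nM FAM-labeled 13/18-mer primer–template, 10 μM each dNTP, 5 mM MgCl₂. Quench: 20 mM EDTA/95% formamide, 95 °C. Triplicate; IC50 mean ± SD.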

[2] = biological target: T2, Dpo1 (Saccharolobus solfataricus, UniProt P26811); assay: Fluorescence-based pol activity assay, Dpo1; type: biochemical, Sulfolobus solfataricus; conditions: 20 μM PNR-7-02
T2 sequence (P26811 1-882): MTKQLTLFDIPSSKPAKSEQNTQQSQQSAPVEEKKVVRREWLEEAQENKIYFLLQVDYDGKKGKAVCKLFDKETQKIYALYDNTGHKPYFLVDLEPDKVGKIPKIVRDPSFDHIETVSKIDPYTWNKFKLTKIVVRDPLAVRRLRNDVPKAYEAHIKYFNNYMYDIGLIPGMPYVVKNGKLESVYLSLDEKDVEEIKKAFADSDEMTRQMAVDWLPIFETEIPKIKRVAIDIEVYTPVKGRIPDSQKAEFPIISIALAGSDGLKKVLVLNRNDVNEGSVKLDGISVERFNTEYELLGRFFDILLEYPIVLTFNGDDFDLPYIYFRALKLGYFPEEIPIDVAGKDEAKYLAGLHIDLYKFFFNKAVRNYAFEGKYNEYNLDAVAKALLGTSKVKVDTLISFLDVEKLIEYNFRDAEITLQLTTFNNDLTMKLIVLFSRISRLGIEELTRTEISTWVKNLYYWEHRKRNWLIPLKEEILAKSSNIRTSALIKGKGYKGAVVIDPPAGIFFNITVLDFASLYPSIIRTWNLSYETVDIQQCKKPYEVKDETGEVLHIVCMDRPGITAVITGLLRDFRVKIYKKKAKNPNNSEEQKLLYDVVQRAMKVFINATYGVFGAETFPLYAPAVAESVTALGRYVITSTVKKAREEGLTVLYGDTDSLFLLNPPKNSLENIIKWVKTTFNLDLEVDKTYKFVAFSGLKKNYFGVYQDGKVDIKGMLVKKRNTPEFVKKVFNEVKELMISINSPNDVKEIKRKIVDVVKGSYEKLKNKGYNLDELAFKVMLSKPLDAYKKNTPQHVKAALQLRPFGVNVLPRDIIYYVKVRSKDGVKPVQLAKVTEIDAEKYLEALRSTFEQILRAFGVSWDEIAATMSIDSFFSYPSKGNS

[3] = biological target: T3, hpol λ (Homo sapiens, UniProt Q9UGP5); assay: Fluorescence-based pol activity assay, hpol λ; type: biochemical
T3 sequence (Q9UGP5 251-575 limits assumed): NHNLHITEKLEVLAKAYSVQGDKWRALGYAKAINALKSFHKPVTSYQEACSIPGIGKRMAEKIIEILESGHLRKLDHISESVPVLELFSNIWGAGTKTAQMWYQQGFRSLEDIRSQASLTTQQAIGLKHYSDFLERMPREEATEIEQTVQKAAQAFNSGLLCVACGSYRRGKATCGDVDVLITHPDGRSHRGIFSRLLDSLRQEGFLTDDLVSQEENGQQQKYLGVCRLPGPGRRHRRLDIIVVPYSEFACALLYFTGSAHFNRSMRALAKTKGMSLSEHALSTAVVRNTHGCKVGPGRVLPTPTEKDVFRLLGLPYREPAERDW

[4] = tested on: γH2AX in hpol η-proficient HAP-1 cells; assay: γH2AX immunoblotting, hpol η-proficient HAP-1 cells; type: cell-based, human; conditions: PNR-7-02 alone
Summary of the method: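 HAP-1 cells treated with DMSO or 0.5 μM CDDP combined with 0.1 or 1 μM test compound. Pellets lysed at 4 °C in HEPES pH 7.5/Triton X-100 buffer with phosphatase and protease inhibitors. 30–40 μg protein run on 4–20% SDS-PAGE, transferred to nitrocellulose. Probed with anti-γH2AX (S139) 1:1500 and HRP anti-rabbit 1:4000; β-actin loading control; chemiluminescence. Bands normalized to β-actin, relative to DMSO; three biological replicates; t test.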

O=C1NC(=S)NC(=O)C1=Cc1cn(Cc2ccc3ccccc3c2)c2ccc(Cl)cc12 [PNR-7-02, 5-((5-chloro-1-(naphthalen-2-ylmethyl)-1H-indol-3-yl)methylene)-2-thioxodihydropyrimidine-4,6-(1H,5H)-dione]
Increase in IC50 against hpol κ ([1]; gel-based assay, relative to hpol η / hRev1): ~3 fold
IC50 ([1]; read-out: IC50, hpol κ, gel-based assay, best-fit value (95% confidence interval), three experiments): 22 µM
Effect on catalysis by Dpo1 [2]: not affected at all
Pol activity relative to DMSO control, Dpo1 ([2]; mean (±SD)): 118 (±15) %
Effect on catalysis by hpol λ ([3]; 20 μM PNR-7-02): strongly inhibited
Pol activity relative to DMSO control, hpol λ ([3]; 20 μM PNR-7-02, mean (±SD)): 5.9 (±2.1) %
IC50 ([3]; read-out: IC50, hpol λ, best-fit value and 95% confidence interval, three replicates): 8 µM
μH2AX formation [4]: did not change
